Most compounds without a hit are left out; they make up all but 3.3% or so of the library.
PRMT1 inh: PRMT1 methyltransferase inhibitors, primary screen, biochemical, fluorescence polarization; recombinant PRMT1, activity-based probe fluorescence polarization; inhibition, % at 2.79 µM; 370,000 compounds, 1.3% hits; AID 652257, 2013;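 active means inhibition above about 21% made by adding two undisclosed values, limit read from the data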
TCR-CD3 inh: inhibitors of human TCR-CD3 interaction, primary screen, biochemical, fluorescence, TAMRA-labeled TCR probe | T-cell receptor (TCR) | inhibition, % at 9.4 µM | 360,000 compounds, 0.37% hits | AID 651800, 2012; in the data active means inhibition above about 19%;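 further: recombinant mutant TCR 2C K166C tagged with TAMRA read by polarization; 0% = receptor in buffer alone and 100% = receptor with positive control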
SIAE primary: human SIAE inhibitors, primary screen, biochemical, fluorescence polarization, FP-Rh probe, 1536-well HTS. Sialate O-acetylesterase (Homo sapiens), Q9HAT2. SIAE FP-Rh probe binding. inhibition, % at 9.66 µM. 370,000 compounds, 0.69% hits;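 active means inhibition above a cutoff: mean of compounds within the control limits plus 3 SD of those, cut at about 17% in these data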;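 further: 0% = plate median of compound wells and 100% = probe without SIAE protein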
Target sequence (Q9HAT2 whole entry, looked up): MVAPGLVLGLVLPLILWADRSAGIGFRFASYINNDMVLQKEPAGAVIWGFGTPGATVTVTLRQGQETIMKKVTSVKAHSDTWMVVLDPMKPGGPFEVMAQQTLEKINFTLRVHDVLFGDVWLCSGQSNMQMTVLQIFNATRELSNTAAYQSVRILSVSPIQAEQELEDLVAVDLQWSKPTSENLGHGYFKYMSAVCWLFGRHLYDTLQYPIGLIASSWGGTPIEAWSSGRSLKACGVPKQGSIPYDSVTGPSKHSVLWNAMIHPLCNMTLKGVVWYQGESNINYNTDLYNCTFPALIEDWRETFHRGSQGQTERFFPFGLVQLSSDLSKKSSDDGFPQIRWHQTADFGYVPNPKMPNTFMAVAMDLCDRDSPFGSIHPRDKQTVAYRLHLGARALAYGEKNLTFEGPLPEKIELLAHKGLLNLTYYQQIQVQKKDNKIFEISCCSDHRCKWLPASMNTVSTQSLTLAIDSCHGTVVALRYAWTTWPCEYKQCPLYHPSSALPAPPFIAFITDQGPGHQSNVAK
ABHD4 inh: ABHD4 inhibitors, primary screen, biochemical, fluorescence polarization, mouse. (Lyso)-N-acylphosphatidylethanolamine lipase (Mus musculus), Q8VD66. purified mABHD4, FP-Rh probe fluorescence polarization. inhibition, % at 8.92 µM. 370,000 compounds, 0.54% hits;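 active means inhibition exceeding the mean over every tested compound plus 3 SD, cut at about 30% in these data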;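 further: 0% = plate median of compound wells and 100% = S159A mutant with DMSO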
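Doses – 8.92 µM, single dose · Material – wild-type mouse ABHD4 protein · Replication – single well per compound (singlicate) · Measure – percent inhibition of probe binding, normalized to plate controls · Schedule – 45 min compound pre-incubation plus 60 min probe step, 25 °C · Detection – fluorescence polarization with parallel and perpendicular emission, 525/598 nm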
rCAG RNA binder: binders of r(CAG) RNA repeats, primary screen, biochemical, fluorescence; r(CAG) RNA repeat, TO-PRO-1 dye displacement fluorescence; inhibition, % at 3 µM; 370,000 compounds, 1.3% hits; AID 651821, 2012;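 active means inhibition above the plate cutoff, the mean of all test compounds on that plate plus 3 SD, cut at about 35% in these data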;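 further: 0% = DMSO alone and 100% = 100 µM mitoxantrone as full dye displacement; higher means more dye released from RNA so lower well fluorescence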
PRMT1 inh conf: PRMT1 methyltransferase inhibitors, confirmation, biochemical, fluorescence polarization, triplicate; recombinant His-PRMT1, activity-based probe fluorescence polarization; inhibition, % at 2.79 µM; shares compounds with PRMT1 inh; AID 687036, 2013; 3,300 compounds, 42% hits;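 active means mean inhibition across replicates above the hit cutoff derived for the earlier primary screen, cut at about 22% in these data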
ABHD4 confirm: ABHD4 inhibitors, retest, confirmation, biochemical, fluorescence polarization, mouse; shares compounds with ABHD4 inh; purified mABHD4, FP-Rh probe fluorescence polarization; inhibition, % at 8.92 µM; 1,800 compounds, 55% hits; AID 720658, 2013;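 active means mean inhibition across replicates above the hit cutoff set in the primary screen, cut at about 30% in these data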;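 further: 0% = wild-type ABHD4 with DMSO and 100% = catalytically dead S159A mutant with DMSO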
The depositor's hits bear a star; / = no result shown.

SMILES	PRMT1 inh	TCR-CD3 inh	SIAE primary	ABHD4 inh	rCAG RNA binder	PRMT1 inh conf	ABHD4 confirm
CN(Cc1ccc2c(c1)CCCN2C)C(=O)[C@H]1O[C@@H](n2ccc(=O)[nH]c2=O)[C@H](O)[C@@H]1O	51.9*	1.4	7.0	6.6	-1.6	6.6	/
COC(=O)c1ccc(NCc2c(O)ccc(O)c2Br)cc1Cl	82.5*	-1.8	11.9	30.6*	23.0	15.1	37.3*
O=C1/C(=C\c2ccco2)SC(=S)N1C1CCS(=O)(=O)C1 (stereo unspecified)	25.3*	8.8	6.9	35.3*	31.0	1.7	-2.6
Oc1ccc(Oc2ccccc2F)c2cccnc12	-2.8	/	3.9	2.8	/	/	/
CCc1ccc[n+](-c2[nH]c(=O)sc2/C=N/N=C(\[O-])CCn2c3ccccc3c3ccccc32)c1	10.7	-6.2	-5.4	7.0	7.7	/	/
Cc1nnc(SCC(=O)Nc2sccc2C#N)s1	8.6	6.0	0.0	7.0	7.4	/	/
CCOC(=O)c1ccc(NC(=S)N2CCSC2c2c(F)cc(F)cc2F)cc1 (stereo unspecified)	89.1*	-0.4	-11.3	-3.6	-0.1	-1.2	/
CCn1c(SCC(=O)NN=Cc2c(C)nn(-c3ccccc3)c2C)nnc1-c1ccc(OC)c(OC)c1	-0.1	/	3.2	6.4	-1.0	/	/
O=C(O)c1ccc(-n2c(-c3ccccc3)n[nH]c2=S)cc1	-1.3	6.3	8.2	6.2	-1.8	/	/
COC(=O)C1=C(C)N(Cc2ccc(C)cc2)C(=O)/C1=C\c1ccc(O)c(OC)c1	27.3*	9.5	5.0	33.4*	15.1	5.4	46.6*
Cc1ccc(S(=O)(=O)N2CCN(C(=O)CN3CCN(c4ccc(O)cc4)CC3)CC2)cc1	33.6*	0.9	9.7	13.8	7.0	6.9	/
O=C(c1ccc(F)cc1Cl)N1CCC(Oc2cccnc2)CC1	-7.2	/	-1.5	2.3	-0.5	/	/
COc1cccc(-c2nc(SC)nc3sc(C(=O)NC(C)(C)C)c(N)c23)c1	25.4*	-1.6	4.6	0.2	7.4	0.0	/
CCOC(=O)[C@]12CCCC3=C1N(CCC3)C(=O)[C@@H](CC(=O)N1CCCC1)C2	2.1	/	-3.6	2.9	-0.4	/	/
Cn1ccc2ccc(-c3ccc4c(c3)[C@]3(CCC[C@@H](OCc5ccccc5)[C@@H]3NC(=O)CCc3ccccc3)C(=O)N4Cc3ccccc3)cc21	4.6	/	-3.6	-6.4	12.3	/	/
Cc1cccc(C)c1NC(=O)CSCC(=O)c1ccc(O)c(O)c1	39.4*	5.1	-0.4	31.7*	9.9	62.1*	27.4
CC(C)CNS(=O)(=O)c1cc(C(=O)N2CC(C)OC(C)C2)c(Cl)cc1Cl (stereo unspecified)	2.6	0.7	-2.2	-1.3	-5.3	/	/
O=C(O)CCCN1C(=O)/C(=C\c2ccco2)SC1=S	27.9*	11.6	4.1	30.9*	7.0	17.3	10.9
COc1cccc(C2C3=C(N=c4s/c(=C\c5cccc(O)c5)c(=O)n42)c2ccccc2CC3)c1OC (stereo unspecified)	-0.2	6.7	-29.4	-13.7	11.4	/	/
O=C(NNc1nc2c(F)cccc2s1)C1=COCCO1	4.3	1.8	11.9	5.2	9.4	/	/
CC(C)CC1=NN2C(=N)/C(=C\c3coc4ccccc4c3=O)C(=O)N=C2S1	34.2*	-2.3	-19.3	3.1	-178.0	47.9*	/
CN(C)CC(=O)N[C@@H]1C[C@@H]2O[C@@H](CO)CC[C@@H]2O[C@@H]1CCc1ccc(-c2ccc(F)cc2)cc1	4.7	/	6.0	8.0	2.8	/	/
COc1ccc(C2NC(=S)N3C(c4ccc(OC)cc4)NC(=S)N23)cc1 (stereo unspecified)	46.4*	-3.0	4.0	-10.7	5.0	5.0	/
CC(=O)CC[C@H]1CC[C@]2(CCCN(S(=O)(=O)c3ccccc3)C2)O1	-3.3	/	8.2	-3.4	-1.1	/	/
Fc1cc(F)c(C2SCCN2C(=S)Nc2cccc(C(F)(F)F)c2)c(F)c1 (stereo unspecified)	77.7*	11.6	-5.4	-10.7	5.0	8.7	/
CC(=Nc1ccc(O)cc1)c1sc2ccccc2c1O	26.7*	7.9	2.2	38.7*	4.9	12.8	0.0
Cc1ccc(-c2ccccc2)n1-c1ccc(C(=O)O)cc1	73.2*	-8.7	0.9	35.6*	4.7	-0.6	-7.7

Compound activity deposited in PubChem BioAssay by The Scripps Research Institute Molecular Screening Center.
